Columns and labels:
[1] = Binding affinity to HIV-1 Yu2 full-length gp120 by surface plasmon resonance analysis; parameters: species or system Human immunodeficiency virus type 1 (isolate YU2)
How it was run: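 Gp120 binding was measured by SPR. Sensorgrams were fitted to a 1:1 Langmuir model to give ka and kd, and Kd was calculated from these rate constants.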

[2] = system: Human immunodeficiency virus 1; experiment: Antiviral activity against HIV-1 pseudotyped virus expressing HIV-1 isolate C envelope HIV-26191-2, clone 48 assessed as reduction of luciferase production after 3 days by single-cycle neutralization assay; format: functional, organism-based; settings: Human immunodeficiency virus 1, 72 h
How it was run: (§1)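 Single-cycle assay using pseudoviruses carrying Env from primary HIV-1 isolates of subtypes A, A/D, A/G, B, C and D reference viruses. Read-out is luciferase production, and IC50 is determined.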

[3] = system: Human immunodeficiency virus 1; experiment: Antiviral activity against HIV-1 pseudotyped virus expressing HIV-1 isolate A envelope QB726.70M.ENV.B3 assessed as reduction of luciferase production after 3 days by single-cycle neutralization assay; format: functional, organism-based; settings: Human immunodeficiency virus 1, 72 h; how it was run: as §1
[4] = system: Human immunodeficiency virus 1; experiment: Antiviral activity against HIV-1 NL4-3-HXB2 pseudovirus co-transfected with luciferase gene infected in human TZM-bl cells assessed as reduction of luciferase production after 3 days by single-cycle neutralization assay; format: functional, organism-based; settings: Human immunodeficiency virus 1, NL4-3-HXB2, TZM-bl, 72 h
How it was run: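 Single-cycle neutralization in TZM-bl cells; read-out is reduction of luciferase production. IC50 derived from dose-response.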

[5] = system: Human immunodeficiency virus 1; experiment: Antiviral activity against HIV-1 pseudotyped virus expressing HIV-1 isolate D envelope QD435.100M.ENV.B5 assessed as reduction of luciferase production after 3 days by single-cycle neutralization assay; format: functional, organism-based; settings: Human immunodeficiency virus 1, 72 h; how it was run: as §1
[6] = system: Human immunodeficiency virus 1; experiment: Antiviral activity against HIV-1 pseudotyped virus expressing HIV-1 isolate B envelope SC422661, clone B (SVPB8) assessed as reduction of luciferase production after 3 days by single-cycle neutralization assay; format: functional, organism-based; settings: Human immunodeficiency virus 1, 72 h; how it was run: as §1
[7] = system: Human immunodeficiency virus 1; experiment: Antiviral activity against HIV-1 pseudotyped virus expressing HIV-1 isolate B envelope pCAAN5342 clone A2 (SVPB19) assessed as reduction of luciferase production after 3 days by single-cycle neutralization assay; format: functional, organism-based; settings: Human immunodeficiency virus 1, 72 h; how it was run: as §1
[8] = Cytotoxicity against human MT2 cells after 4 days by XTT assay; format: cell-based
[9] = system: Human immunodeficiency virus 1; experiment: Antiviral activity against HIV-1 pseudotyped virus expressing HIV-1 isolate B envelope pREJO4541 clone 67 (SVPB16) assessed as reduction of luciferase production after 3 days by single-cycle neutralization assay; format: functional, organism-based; settings: Human immunodeficiency virus 1, 72 h; how it was run: as §1
[10] = system: Human immunodeficiency virus 1; experiment: Antiviral activity against HIV-1 pseudotyped virus expressing HIV-1 isolate D envelope QD435.100M.ENV.A4 assessed as reduction of luciferase production after 3 days by single-cycle neutralization assay; format: functional, organism-based; settings: Human immunodeficiency virus 1, 72 h; how it was run: as §1
[11] = system: Human immunodeficiency virus 1; experiment: Antiviral activity against HIV-1 pseudotyped virus expressing HIV-1 isolate AD envelope QA790.204I.ENV.A4 assessed as reduction of luciferase production after 3 days by single-cycle neutralization assay; format: functional, organism-based; settings: Human immunodeficiency virus 1, 72 h; how it was run: as §1
[12] = system: Human immunodeficiency virus 1; experiment: Antiviral activity against HIV-1 pseudotyped virus expressing HIV-1 isolate AG envelope CRF02_AG (clone 211) assessed as reduction of luciferase production after 3 days by single-cycle neutralization assay; format: functional, organism-based; settings: Human immunodeficiency virus 1, 72 h; how it was run: as §1
[13] = system: Human immunodeficiency virus 1; experiment: Antiviral activity against HIV-1 pseudotyped virus expressing HIV-1 isolate C envelope ZM233M.PB6, SVPC9 assessed as reduction of luciferase production after 3 days by single-cycle neutralization assay; format: functional, organism-based; settings: Human immunodeficiency virus 1, 72 h; how it was run: as §1
[14] = system: Human immunodeficiency virus 1; experiment: Antiviral activity against HIV-1 pseudotyped virus expressing HIV-1 isolate A envelope QH343.21M.ENV.A10 assessed as reduction of luciferase production after 3 days by single-cycle neutralization assay; format: functional, organism-based; settings: Human immunodeficiency virus 1, 72 h; how it was run: as §1
[15] = system: Human immunodeficiency virus 1; experiment: Antiviral activity against HIV-1 pseudotyped virus expressing HIV-1 isolate C envelope ZM135M.PL10a, SVPC15 assessed as reduction of luciferase production after 3 days by single-cycle neutralization assay; format: functional, organism-based; settings: Human immunodeficiency virus 1, 72 h; how it was run: as §1
[16] = system: Human immunodeficiency virus 1; experiment: Antiviral activity against HIV-1 pseudotyped virus expressing HIV-1 isolate B envelope pRHPA4259 clone 7 (SVPB14) assessed as reduction of luciferase production after 3 days by single-cycle neutralization assay; format: functional, organism-based; settings: Human immunodeficiency virus 1, 72 h; how it was run: as §1
[17] = system: Human immunodeficiency virus 1; experiment: Antiviral activity against HIV-1 pseudotyped virus expressing HIV-1 isolate A envelope QF495.23M.ENV.A3 assessed as reduction of luciferase production after 3 days by single-cycle neutralization assay; format: functional, organism-based; settings: Human immunodeficiency virus 1, 72 h; how it was run: as §1
[18] = Cytotoxicity against human TZM-bl cells after 3 days by XTT assay; format: cell-based
[19] = system: Human immunodeficiency virus 1; experiment: Antiviral activity against HIV-1 pseudotyped virus expressing HIV-1 isolate AG envelope CRF02_AG (clone 263) assessed as reduction of luciferase production after 3 days by single-cycle neutralization assay; format: functional, organism-based; settings: Human immunodeficiency virus 1, 72 h; how it was run: as §1
[20] = system: Human immunodeficiency virus 1; experiment: Antiviral activity against HIV-1 pseudotyped virus expressing HIV-1 isolate D envelope QD435.100M.ENV.E1 assessed as reduction of luciferase production after 3 days by single-cycle neutralization assay; format: functional, organism-based; settings: Human immunodeficiency virus 1, 72 h; how it was run: as §1
[21] = system: Human immunodeficiency virus 1; experiment: Antiviral activity against HIV-1 3B infected in human MT-2 cells assessed as reduction in p24 antigen level incubated for overnight measured on fourth day post infection by multi-cycle infection assay based sandwich ELISA; format: functional, organism-based; settings: Human immunodeficiency virus 1, 3B, MT2
How it was run: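 Multi-cycle infection in MT-2 cells; read-out is reduction of p24 levels. IC50 derived from dose-response.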

[22] = system: Human immunodeficiency virus 1; experiment: Antiviral activity against HIV-1 pseudotyped virus expressing HIV-1 isolate C envelope HIV-25925-2, clone 22 assessed as reduction of luciferase production after 3 days by single-cycle neutralization assay; format: functional, organism-based; settings: Human immunodeficiency virus 1, 72 h; how it was run: as §1
[23] = system: Human immunodeficiency virus 1; experiment: Antiviral activity against HIV-1 pseudotyped virus expressing HIV-1 isolate A envelope QF495.23M.ENV.B2 assessed as reduction of luciferase production after 3 days by single-cycle neutralization assay; format: functional, organism-based; settings: Human immunodeficiency virus 1, 72 h; how it was run: as §1
[24] = system: Human immunodeficiency virus 1; experiment: Antiviral activity against HIV-1 pseudotyped virus expressing HIV-1 isolate D envelope QA013.70I.ENV.M12 assessed as reduction of luciferase production after 3 days by single-cycle neutralization assay; format: functional, organism-based; settings: Human immunodeficiency virus 1, 72 h; how it was run: as §1
[25] = system: Human immunodeficiency virus 1; experiment: Antiviral activity against HIV-1 pseudotyped virus expressing HIV-1 isolate D envelope QA465.59M.ENV.D1 assessed as reduction of luciferase production after 3 days by single-cycle neutralization assay; format: functional, organism-based; settings: Human immunodeficiency virus 1, 72 h; how it was run: as §1
[26] = system: Human immunodeficiency virus 1; experiment: Antiviral activity against HIV-1 pseudotyped virus expressing HIV-1 isolate AD envelope QA790.204I.ENV.E2 assessed as reduction of luciferase production after 3 days by single-cycle neutralization assay; format: functional, organism-based; settings: Human immunodeficiency virus 1, 72 h; how it was run: as §1
[27] = system: Human immunodeficiency virus 1; experiment: Antiviral activity against HIV-1 pseudotyped virus expressing HIV-1 isolate C envelope Du156, clone 12 (SVPC3) assessed as reduction of luciferase production after 3 days by single-cycle neutralization assay; format: functional, organism-based; settings: Human immunodeficiency virus 1, 72 h; how it was run: as §1
[28] = system: Human immunodeficiency virus 1; experiment: Antiviral activity against HIV-1 pseudotyped virus expressing HIV-1 isolate B envelope PVO, clone 4 (SVPB11) assessed as reduction of luciferase production after 3 days by single-cycle neutralization assay; format: functional, organism-based; settings: Human immunodeficiency virus 1, 72 h; how it was run: as §1
[29] = system: Human immunodeficiency virus 1; experiment: Antiviral activity against HIV-1 pseudotyped virus expressing HIV-1 isolate D envelope QA465.59M.ENV.A1 assessed as reduction of luciferase production after 3 days by single-cycle neutralization assay; format: functional, organism-based; settings: Human immunodeficiency virus 1, 72 h; how it was run: as §1
[30] = Binding affinity to HIV-1 capsid protein C-terminal domain M184A/W185A mutant at 20 uM by isothermal titration calorimetric analysis; parameters: species or system Human immunodeficiency virus 1
How it was run: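 ITC: 625 μM CTD M184A/W185A mutant titrated in 10 μL aliquots into 20 μM peptide in the cell. The integrated binding isotherm was fitted to a single-site binding equation to give Kd.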

SMILES: CC[C@H](C)[C@H](NC(C)=O)C(=O)N[C@@H](CO)C(=O)N[C@@H](Cc1ccccc1)C(=O)N[C@@H]1CSCc2ccc(cc2)-c2ccc(cc2)CSC[C@@H](C(=O)N[C@@H](CCC(=O)O)C(=O)N[C@@H](CO)C(=O)NCC(=O)N[C@@H](CO)C(N)=O)NC(=O)[C@H](Cc2ccc(O)cc2)NC(=O)[C@H](Cc2ccc(O)cc2)NC(=O)[C@H](CC(=O)O)NC(=O)[C@H](CC(C)C)NC(=O)[C@H](CC(C)C)NC(=O)[C@H](CCC(=O)O)NC1=O
- Kd [1]: 7.4 µM
- IC50 [2]: 6.3 µM
- IC50 [3]: 15.4 µM
- IC50 [4]: 1.9 µM
- IC50 [5]: 15.4 µM
- IC50 [6]: 3.7 µM
- IC50 [7]: 4.6 µM
- CC50 at 96 h [8]: > 103 µM
- IC50 [9]: 3.4 µM
- IC50 [10]: 1 µM
- IC50 [11]: 7 µM
- IC50 [12]: 4 µM
- IC50 [13]: 3.6 µM
- IC50 [14]: 15.4 µM
- IC50 [15]: 1 µM
- IC50 [16]: 1.6 µM
- IC50 [17]: 1.4 µM
- CC50 at 72 h [18]: > 103 µM
- IC50 [19]: 4.4 µM
- IC50 [20]: 15.4 µM
- IC50 [21]: 2.8 µM
- IC50 [22]: 1.1 µM
- IC50 [23]: 10 µM
- IC50 [24]: 15.4 µM
- IC50 [25]: 7.7 µM
- IC50 [26]: 7.7 µM
- IC50 [27]: 17.9 µM
- IC50 [28]: 3.5 µM
- IC50 [29]: 15.4 µM
- Kd [30]: 17.5 µM

SMILES: CC[C@H](C)[C@H](NC(C)=O)C(=O)N[C@@H](CO)C(=O)N[C@@H](Cc1ccccc1)C(=O)N[C@@H]1CSCc2ccc(cc2)-c2ccc(cc2)CSC[C@@H](C(=O)N[C@@H](CCC(=O)O)C(=O)N[C@@H](CO)C(=O)NCC(=O)N[C@@H](CO)C(N)=O)NC(=O)[C@H](Cc2ccc(O)cc2)NC(=O)[C@H](Cc2ccc(O)cc2)NC(=O)[C@H](CC(=O)O)NC(=O)[C@H](CC(C)C)NC(=O)[C@H](CC(C)C)NC(=O)[C@H](CCC(N)=O)NC1=O
- IC50 [4]: 3.1 µM
- CC50 at 96 h [8]: > 103 µM
- CC50 at 72 h [18]: > 103 µM
- IC50 [21]: 5.5 µM

SMILES: CC[C@H](C)[C@H](NC(C)=O)C(=O)N[C@@H](CO)C(=O)N[C@@H](Cc1ccccc1)C(=O)N[C@@H]1CSCc2ccc(cc2)-c2ccc(cc2)CSC[C@@H](C(=O)N[C@@H](CCC(=O)O)C(=O)N[C@@H](CO)C(=O)NCC(=O)N[C@@H](CO)C(N)=O)NC(=O)[C@H](Cc2ccc(O)cc2)NC(=O)[C@H](Cc2ccc(O)cc2)NC(=O)[C@H](CC(N)=O)NC(=O)[C@H](CC(C)C)NC(=O)[C@H](CC(C)C)NC(=O)[C@H](CCC(=O)O)NC1=O
- IC50 [4]: 1.8 µM
- CC50 at 96 h [8]: > 102 µM
- CC50 at 72 h [18]: > 102 µM
- IC50 [21]: 8.8 µM

SMILES: CC[C@H](C)[C@H](NC(C)=O)C(=O)N[C@@H](CO)C(=O)N[C@@H](Cc1ccccc1)C(=O)N[C@@H]1CSCc2ccc(cc2)-c2ccc(cc2)CSC[C@@H](C(=O)N[C@@H](CCC(=O)O)C(=O)N[C@@H](CO)C(=O)NCC(=O)N[C@@H](CO)C(N)=O)NC(=O)[C@H](Cc2ccc(O)cc2)NC(=O)[C@H](Cc2ccc(O)cc2)NC(=O)[C@H](CC(N)=O)NC(=O)[C@H](CC(C)C)NC(=O)[C@H](CC(C)C)NC(=O)[C@H](CCC(N)=O)NC1=O
- IC50 [4]: 1.6 µM
- CC50 at 96 h [8]: 51 µM
- CC50 at 72 h [18]: > 102 µM
- IC50 [21]: 5.7 µM

Source: ChEMBL document CHEMBL3232893, “Design of antiviral stapled peptides containing a biphenyl cross-linker” (Bioorg Med Chem Lett, 2014)
